We go through 1 compound from ChEMBL document CHEMBL1144664, “Design, synthesis, and SAR of new pyrrole-oxindole progesterone receptor modulators leading to 5-(7-fluoro-3,3-dimethyl-2-oxo-2,3-dihydro-1H-indol-5-yl)-1-methyl-1H-pyrrole-2-carbonitrile (WAY-255348)” (J Med Chem, 2008).

The source made the active and inactive calls. The calls are words filed in the database; no cut-off is given here.

The target of data set [1] is T1, Glucocorticoid receptor (Homo sapiens) (UniProt P04150).
T1 sequence (whole entry): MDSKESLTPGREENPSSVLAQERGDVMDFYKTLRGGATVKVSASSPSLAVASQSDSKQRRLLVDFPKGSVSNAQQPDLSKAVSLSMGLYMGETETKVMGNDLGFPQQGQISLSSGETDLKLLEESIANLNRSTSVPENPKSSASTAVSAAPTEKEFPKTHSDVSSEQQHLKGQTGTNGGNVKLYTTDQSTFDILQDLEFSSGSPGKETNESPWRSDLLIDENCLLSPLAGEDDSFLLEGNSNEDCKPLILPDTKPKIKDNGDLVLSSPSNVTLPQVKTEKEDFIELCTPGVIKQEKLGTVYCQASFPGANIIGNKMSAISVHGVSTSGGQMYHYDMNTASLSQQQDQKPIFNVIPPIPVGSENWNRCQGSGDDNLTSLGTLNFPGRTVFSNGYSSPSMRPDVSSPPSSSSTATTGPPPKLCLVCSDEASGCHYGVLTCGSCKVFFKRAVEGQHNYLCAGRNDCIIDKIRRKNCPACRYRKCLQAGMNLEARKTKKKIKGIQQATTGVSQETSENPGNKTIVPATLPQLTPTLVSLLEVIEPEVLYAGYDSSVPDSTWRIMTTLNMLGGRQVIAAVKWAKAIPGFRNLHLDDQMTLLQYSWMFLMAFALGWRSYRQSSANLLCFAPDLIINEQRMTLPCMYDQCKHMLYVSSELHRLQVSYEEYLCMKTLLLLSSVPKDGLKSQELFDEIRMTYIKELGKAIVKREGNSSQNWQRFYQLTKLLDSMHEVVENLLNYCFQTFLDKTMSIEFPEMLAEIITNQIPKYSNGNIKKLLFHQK
Kind of data set: Antagonist activity at human GR ligand binding domain expressed in african green monkey COS7 cells in presence of Dexamethasone by Gal4 hybrid assay. The data set is classed as cell-based. Conditions: COS-7.

A short description of data set [2]: Drug level in cynomolgus monkey at […], iv. The data set is classed as ADME, organism-based, Macaca fascicularis. Also noted: dose 0.25 mg/kg, route intravenous. As to conditions: in vivo.
In data set [3] the target is T2, Mineralocorticoid receptor (Homo sapiens) (UniProt P08235).
T2 sequence (whole entry): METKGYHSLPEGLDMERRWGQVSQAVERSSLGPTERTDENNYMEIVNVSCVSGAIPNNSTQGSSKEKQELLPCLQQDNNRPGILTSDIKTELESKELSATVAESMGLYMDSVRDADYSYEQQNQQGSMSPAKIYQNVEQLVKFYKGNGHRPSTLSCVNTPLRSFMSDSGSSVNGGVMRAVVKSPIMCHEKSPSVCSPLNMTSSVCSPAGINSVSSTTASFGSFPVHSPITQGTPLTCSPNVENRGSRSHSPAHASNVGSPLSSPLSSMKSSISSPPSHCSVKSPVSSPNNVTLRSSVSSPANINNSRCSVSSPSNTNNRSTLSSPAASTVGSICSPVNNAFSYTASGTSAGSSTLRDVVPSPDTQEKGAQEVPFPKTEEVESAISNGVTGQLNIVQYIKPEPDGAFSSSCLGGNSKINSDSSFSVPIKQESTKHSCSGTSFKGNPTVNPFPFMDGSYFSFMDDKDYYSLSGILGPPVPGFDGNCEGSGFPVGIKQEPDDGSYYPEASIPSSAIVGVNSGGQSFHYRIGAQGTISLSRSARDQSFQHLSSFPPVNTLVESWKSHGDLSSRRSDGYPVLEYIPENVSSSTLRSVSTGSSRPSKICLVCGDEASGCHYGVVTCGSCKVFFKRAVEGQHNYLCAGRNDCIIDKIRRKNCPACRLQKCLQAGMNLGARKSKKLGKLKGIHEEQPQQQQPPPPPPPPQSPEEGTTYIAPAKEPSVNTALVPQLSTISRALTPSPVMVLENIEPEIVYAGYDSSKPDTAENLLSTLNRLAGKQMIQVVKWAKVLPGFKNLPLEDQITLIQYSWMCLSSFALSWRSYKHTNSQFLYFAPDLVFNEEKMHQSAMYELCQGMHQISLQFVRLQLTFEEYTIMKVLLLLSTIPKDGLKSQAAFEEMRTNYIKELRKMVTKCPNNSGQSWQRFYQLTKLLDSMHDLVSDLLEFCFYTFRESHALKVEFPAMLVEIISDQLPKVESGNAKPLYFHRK
Kind of data set: Agonist activity at human MR ligand binding domain receptor expressed in african green monkey COS7 cells by Gal4 hybrid assay. Conditions: COS-7. The data set is classed as cell-based. A digest of the protocol:
(§1)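 Gal4-steroid receptor LBD fusion plasmid plus GAL4_UAS (5 copies, E1b TATA)-luciferase reporter, 50 ng/well each, transfected 16 h into COS-7 cells grown in phenol red-free DMEM with 10% charcoal/dextran-treated FBS. Compound treatment 20 h, then luciferase read-out. Antagonist mode uses 3 nM aldosterone (hMR) or 5 nM 17β-estradiol (hER). Values are the average of at least duplicate determinations.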

The nature of data set [4]: Oral bioavailability in cynomolgus monkey at 5 mg/kg. The data set is classed as ADME, organism-based, Macaca fascicularis. As to conditions: in vivo.
The target in data set [5] is T3, Estrogen receptor (Homo sapiens) (UniProt P03372).
T3 sequence (whole entry): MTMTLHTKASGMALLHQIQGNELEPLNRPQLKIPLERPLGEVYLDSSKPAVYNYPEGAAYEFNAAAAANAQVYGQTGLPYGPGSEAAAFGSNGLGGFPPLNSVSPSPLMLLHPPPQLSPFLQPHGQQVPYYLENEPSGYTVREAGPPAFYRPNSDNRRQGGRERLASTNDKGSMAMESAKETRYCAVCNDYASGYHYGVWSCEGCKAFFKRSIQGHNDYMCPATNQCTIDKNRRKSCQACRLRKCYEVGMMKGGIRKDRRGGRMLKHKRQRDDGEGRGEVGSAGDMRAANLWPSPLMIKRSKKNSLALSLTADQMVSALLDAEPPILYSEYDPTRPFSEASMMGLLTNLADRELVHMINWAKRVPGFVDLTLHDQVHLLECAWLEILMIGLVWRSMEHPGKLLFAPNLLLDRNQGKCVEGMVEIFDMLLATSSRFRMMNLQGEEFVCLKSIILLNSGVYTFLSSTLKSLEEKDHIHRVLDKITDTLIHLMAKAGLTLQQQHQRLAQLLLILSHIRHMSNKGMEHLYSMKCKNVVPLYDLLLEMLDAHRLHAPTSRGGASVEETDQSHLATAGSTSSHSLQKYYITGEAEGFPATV
Kind of data set: Antagonist activity at human ER ligand binding domain expressed in african green monkey COS7 cells in presence of 17-beta-estradiol by Gal4 hybrid assay. The data set is classed as cell-based. Conditions: COS-7. A digest of the protocol: as §1

For data set [6], the system named is Rhesus monkey. Kind of data set: Effect on basalis KI67 assessed as number of KI67 labeled cells of rhesus monkey. The data set is classed as functional, Macaca mulatta. A digest of the protocol: (§2)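 Adult female rhesus macaques (n=3) with regular cycles dosed 10 mg/(kg·day) po in 2% Tween 80/0.5% methylcellulose with cherry flavoring for 28 days from cycle day 2. Serum estradiol and progesterone measured every 3 days. Necropsy on day 28. Uterine weights are of half the uterus; KI-67 and mitotic indices counted per 1000 cells. Values given as mean ± SE.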

A short description of data set [7]: Stability in rat liver microsome assessed as half life. The data set is classed as ADME. Conditions: liver microsomes. A digest of the protocol:
(§3)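 Female rat, cynomolgus monkey and human liver microsome stability; half-life (min) reported.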
In general terms: Microsomes from liver hold many membrane-bound enzymes, among them those of drug oxidation.

The nature of data set [8]: Stability in cynomolgus monkey liver microsome assessed as half life. The data set is classed as ADME, Macaca fascicularis. As to conditions: liver microsomes. The gist of the method: as §3
Data set [9] is described as follows: AUC (0 to infinity) at steady state in cynomolgus monkey at 1 mg/kg, iv. The data set is classed as ADME, organism-based, Macaca fascicularis. Also on record: time infinity, dose 1 mg/kg, route intravenous. Conditions: plasma.
The subject of data set [10] is Rhesus monkey. Kind of data set: Effect on endometrium thickness of rhesus monkey. The data set is classed as functional, Macaca mulatta. A digest of the protocol: as §2

One may read the bioavailability as the share of a dose that reaches the circulation, judged against a reference dose that is usually intravenous. For orientation: half-life means the time in which the quantity being followed falls by half. Broadly, the AUC(0-inf) is total exposure, with the tail of the curve extrapolated.

Regarding `Cn1c(C#N)ccc1-c1cc(F)c2c(c1)C(C)(C)C(=O)N2`, the outcome in data set [1], in data set [3] and in data set [5] was inactive. Moreover, in data set [2], the C0 was 178 ng/mL. For the same compound, the bioavailability in [4] was 49%. Besides, the Activity in the data set with Rhesus monkey [6] is given as 0; with Rhesus monkey [10], 2.2 mm. Further, the half-life in data set [7] came to 26 min; in [8], 19 min. Besides, in data set [9], the AUC(0-inf) is 2360 ng·h/mL.
